Results as given in ChEMBL document CHEMBL1125789, “Synthesis and selective class III antiarrhythmic activity of novel N-heteroaralkyl-substituted 1-(aryloxy)-2-propanolamine and related propylamine derivatives” (J Med Chem, 1991).

Key:
Canis familiaris [1] = experiment: Mean arterial pressure by the compound in open chest anesthetized dog, after id administration at a dose of 10 mg/kg.; format: functional, Canis lupus familiaris, Artery; conditions: route intraduodenal
Method in brief: (§1)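 Hemodynamics (heart rate, mean arterial pressure) recorded in pentobarbital-anesthetized (30 mg/kg iv, 5 mg/kg per h maintenance) open-chest mongrel dogs during the refractoriness study at BCL 300 ms. Readings were taken before and after iv or intraduodenal compound and expressed as change from control.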

Canis familiaris [2] = experiment: Heart beat by the compound in open chest anesthetized dog, after iv administration at a dose of 5.0 mg/kg.; format: functional, Canis lupus familiaris; set-up: unit not given here; method in brief: as §1
Canis familiaris [3] = species: Canis familiaris; experiment: Repolarization to reach -60mV, in canine Purkinje Fibers at a concentration of 0.3 uM at 300 ms (simulating tachycardia); format: functional, Canis lupus familiaris, Purkinje fiber
Method in brief: (§2)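 Isolated canine Purkinje fiber bundles were driven by square-wave pulses 2.0 ms long at 2× threshold and equilibrated ≥1 h to steady state. Each concentration was superfused 45–60 min before recording, and action potentials were sampled at 4–6 sites per fiber in control and after drug, giving Vmax and APD to −60 mV.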

Canis familiaris [4] = experiment: Atrial conduction time by the compound in open chest anesthetized dog, after iv administration at a dose of 5.0 mg/kg.; format: functional, Canis lupus familiaris, Cardiac atrium; set-up: unit not given here
Method in brief: (§3)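 Mongrel dogs anesthetized with sodium pentobarbital (30 mg/kg iv, then 5 mg/kg per h), chest opened, paced at BCL 300 ms. Atrial conduction time was taken as the interval between electrograms recorded at the proximal and distal sites of the atrial recording electrode array, before and after iv or intraduodenal dosing. Values are changes from control.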

Canis familiaris [5] = species: Canis familiaris; experiment: Repolarization to reach -60mV, in canine Purkinje Fibers at a concentration of 1.0 uM at 300 ms (simulating tachycardia); format: functional, Canis lupus familiaris, Purkinje fiber; method in brief: as §2
Canis familiaris [6] = experiment: Ventricular effective refractory period by the compound in open chest anesthetized dog, after iv administration at a dose of 5.0 mg/kg.; format: functional, Canis lupus familiaris, Heart; set-up: unit not given here
Canis familiaris [7] = experiment: Atrial effective refractory period by the compound in open chest anesthetized dog, after iv administration at a dose of 5.0 mg/kg.; format: functional, Canis lupus familiaris, Cardiac atrium; set-up: unit not given here
Method in brief: (§4)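 Open-chest mongrel dogs under sodium pentobarbital anesthesia (30 mg/kg iv plus 5 mg/kg per h), paced at basic cycle length 300 ms. Atrial effective refractory period was determined by electrical stimulation before and after iv or intraduodenal compound and reported as change from control.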

Canis familiaris [8] = experiment: Atrial conduction time by the compound in open chest anesthetized dog, after id administration at a dose of 10 mg/kg.; format: functional, Canis lupus familiaris, Cardiac atrium; conditions: route intraduodenal; method in brief: as §3
Canis familiaris [9] = species: Canis familiaris; experiment: Maximum rate of rise of the upstroke of transmembrane potential, in canine Purkinje Fibers at a concentration of 1.0 uM at 300 ms (simulating tachycardia); format: functional; set-up: unit not given here; conditions: Canis lupus familiaris, Purkinje fiber; method in brief: as §2
Canis familiaris [10] = experiment: Ventricular effective refractory period by the compound in open chest anesthetized dog, after id administration at a dose of 10 mg/kg.; format: functional, Canis lupus familiaris, Heart; conditions: route intraduodenal
Canis familiaris [11] = species: Canis familiaris; experiment: Maximum rate of rise of the upstroke of transmembrane potential, in canine Purkinje Fibers at a concentration of 1.0 uM at 1000 ms (simulating normal heart rate); format: functional; set-up: unit not given here; conditions: Canis lupus familiaris, Purkinje fiber; method in brief: as §2
Canis familiaris [12] = species: Canis familiaris; experiment: repolarization to reach -60mV, in canine Purkinje Fibers at a concentration of 3.0 uM at 1000 ms (simulating normal heart rate); format: functional, Canis lupus familiaris, Purkinje fiber
Method in brief: (§5)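 Purkinje fiber bundles were stimulated with square-wave current pulses of 2.0 ms at twice threshold and equilibrated for at least 1 h, or until action potential parameters were steady. Each concentration was superfused for 45-60 min to reach steady state. Action potentials were recorded at four to six sites per fiber, under control and after drug.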

Canis familiaris [13] = species: Canis familiaris; experiment: Maximum rate of rise of the upstroke of transmembrane potential, in canine Purkinje Fibers at a concentration of 3.0 uM at 1000 ms (simulating normal heart rate); format: functional; set-up: unit not given here; conditions: Canis lupus familiaris, Purkinje fiber; method in brief: as §2
Canis familiaris [14] = species: Canis familiaris; experiment: Maximum rate of rise of the upstroke of transmembrane potential, in canine Purkinje Fibers at a concentration of 0.3 uM at 300 ms (simulating tachycardia); format: functional; set-up: unit not given here; conditions: Canis lupus familiaris, Purkinje fiber; method in brief: as §2
Canis familiaris [15] = species: Canis familiaris; experiment: Repolarization to reach -60mV, in canine Purkinje Fibers at a concentration of 3.0 uM at 300 ms (simulating tachycardia); format: functional, Canis lupus familiaris, Purkinje fiber; method in brief: as §2
Canis familiaris [16] = species: Canis familiaris; experiment: repolarization to reach -60mV, in canine Purkinje Fibers at a concentration of 0.3 uM at 1000 ms (simulating normal heart rate); format: functional, Canis lupus familiaris, Purkinje fiber; method in brief: as §5
Canis familiaris [17] = species: Canis familiaris; experiment: repolarization to reach -60mV, in canine Purkinje Fibers at a concentration of 1.0 uM at 1000 ms (simulating normal heart rate); format: functional, Canis lupus familiaris, Purkinje fiber; method in brief: as §5
Canis familiaris [18] = experiment: Mean arterial pressure by the compound in open chest anesthetized dog, after iv administration at a dose of 5.0 mg/kg.; format: functional, Canis lupus familiaris, Artery; set-up: unit not given here; method in brief: as §1
Canis familiaris [19] = experiment: Atrial effective refractory period by the compound in open chest anesthetized dog, after id administration at a dose of 10 mg/kg.; format: functional, Canis lupus familiaris, Cardiac atrium; conditions: route intraduodenal; method in brief: as §4
Canis familiaris [20] = experiment: Heart beat by the compound in open chest anesthetized dog, after id administration at a dose of 10 mg/kg.; format: functional, Canis lupus familiaris; conditions: route intraduodenal; method in brief: as §1
Canis familiaris [21] = species: Canis familiaris; experiment: Maximum rate of rise of the upstroke of transmembrane potential, in canine Purkinje Fibers at a concentration of 0.3 uM at 1000 ms (simulating normal heart rate); format: functional; set-up: unit not given here; conditions: Canis lupus familiaris, Purkinje fiber; method in brief: as §2
Canis familiaris [22] = experiment: Ventricular conduction time by the compound in open chest anesthetized dog, after iv administration at a dose of 5.0 mg/kg.; format: functional, Canis lupus familiaris, Heart; set-up: unit not given here
Method in brief: (§6)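 Mongrel dogs were anesthetized with sodium pentobarbital (30 mg/kg iv, then 5 mg/kg per h), the chest opened, and the heart paced at BCL 300 ms. Compound was given iv or intraduodenally. Ventricular conduction time was taken as the interval between electrograms at the proximal and distal sites of the recording electrode array. 2-5 dogs per dose.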

Canis familiaris [23] = species: Canis familiaris; experiment: Maximum rate of rise of the upstroke of transmembrane potential, in canine Purkinje Fibers at a concentration of 3.0 uM at 300 ms (simulating tachycardia); format: functional; set-up: unit not given here; conditions: Canis lupus familiaris, Purkinje fiber; method in brief: as §2
Canis familiaris [24] = experiment: Ventricular conduction time by the compound in open chest anesthetized dog, after id administration at a dose of 10 mg/kg.; format: functional, Canis lupus familiaris, Heart; conditions: route intraduodenal; method in brief: as §6

`CN(Cc1ccc2ccccc2n1)CC(O)COc1ccc(NS(C)(=O)=O)cc1` (centres undefined) showed an MBP (Canis familiaris [1]) of -5, an HR (Canis familiaris [2]) of -18 and an APD (Canis familiaris [3]) of 8%. The ACT (Canis familiaris [4]) was -9, the APD (Canis familiaris [5]) was 19% and the VERP (Canis familiaris [6]) was 21. For the same compound, the AERP (Canis familiaris [7]) was 45, the ACT (Canis familiaris [8]) was -4 and the Vmax (Canis familiaris [9]) was 15. The VERP (Canis familiaris [10]) was 20, the Vmax (Canis familiaris [11]) was 6 and the APD (Canis familiaris [12]) was 62%. The Vmax (Canis familiaris [13]) was -7, the Vmax (Canis familiaris [14]) was 5 and the APD (Canis familiaris [15]) was 27%. The APD (Canis familiaris [16]) was 19%, the APD (Canis familiaris [17]) was 43% and the MBP (Canis familiaris [18]) was -9. It also gave an AERP (Canis familiaris [19]) of 31, an HR (Canis familiaris [20]) of -15 and a Vmax (Canis familiaris [21]) of -2. For the same compound, the VCT (Canis familiaris [22]) was -2, the Vmax (Canis familiaris [23]) was -9 and the VCT (Canis familiaris [24]) was 1.
